ROMK mod: modulates human ROMK potassium channel activity | B-score at 10 µM | Tet-inducible ROMK, thallium flux fluorescence; actives lie on both sides | 2% of 130,000 active | AID 1918 | P48048;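 active = signal ratio slope over the read window, or its plate-corrected B-score, at least 3 SD from the plate mean, either direction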;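 also: B-score of the F/F0 ratio slope over 7 to 12 s after thallium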
Target sequence (P48048 whole entry, looked up): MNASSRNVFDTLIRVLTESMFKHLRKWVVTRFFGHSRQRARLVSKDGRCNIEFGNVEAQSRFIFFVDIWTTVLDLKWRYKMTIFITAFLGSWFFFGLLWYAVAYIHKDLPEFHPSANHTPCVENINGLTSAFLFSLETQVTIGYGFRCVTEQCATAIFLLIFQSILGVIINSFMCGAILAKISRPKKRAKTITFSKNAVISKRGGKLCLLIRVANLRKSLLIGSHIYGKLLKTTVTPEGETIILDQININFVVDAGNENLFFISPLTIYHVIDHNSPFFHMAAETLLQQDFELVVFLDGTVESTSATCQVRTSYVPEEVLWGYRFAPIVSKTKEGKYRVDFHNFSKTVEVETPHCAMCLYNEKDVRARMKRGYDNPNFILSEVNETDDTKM
NCF1 inh: p47phox (human) inhibition | inhibition, % at 24.7 µM | p47phox/p22phox peptide binding, fluorescence polarization, 2 h | 0.53% of 220,000 active | AID 1274 | P14598;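 active = inhibition above about 30%, limit read from the data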
WT yeast gro inh: growth inhibition of WT yeast, mitochondrial fusion screen. mitochondrial fusion phenotypic screen, WT strain. inhibition, % at 10 µM. 2.1% of 190,000 active. AID 1362; in the data active = inhibition above about 58%; tested in S. cerevisiae
RBBP9 inhibitor: blocks human serine hydrolase RBBP9; O75884; recombinant RBBP9, FP-Rh probe fluorescence polarization; inhibition, % at 7.94 µM; 0.2% of 220,000 active; AID 1515;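 active = inhibition above the campaign mean of all tested compounds plus 3 SD, cut at about 14% in these data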
Target sequence (O75884 whole entry, looked up): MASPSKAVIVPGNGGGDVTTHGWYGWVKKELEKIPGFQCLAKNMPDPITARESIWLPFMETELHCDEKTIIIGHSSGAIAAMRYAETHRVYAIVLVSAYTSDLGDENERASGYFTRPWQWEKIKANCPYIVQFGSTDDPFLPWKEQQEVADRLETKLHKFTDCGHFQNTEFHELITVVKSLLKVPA
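Test system: recombinant human RBBP9. Quantity: 2.5 µM RBBP9 dispensing solution, before mixing. Detection: FP readout at 525/598 nm. Reagent: Serine-hydrolase probe FP-Rh, 375 nM pre-mixing. Measure: % inhibition. Control set: DMSO-treated enzyme wells and wells lacking RBBP9. Buffer or medium: Tris-NaCl-Pluronic buffer, pH 8.0. Times: preincubation 30 min plus labeling 45 min at 25 °C.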
KCC2 mod: KCC2 (human) Cl- transport modulation; Q9H2X9; KCC2 cells, thallium flux FluoZin-2 fluorescence; B-score of Tl+ flux slope (higher = more flux/activation; lower = inhibition) at 10 µM; 2.2% of 190,000 active;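 active = thallium flux slope and its plate-corrected score both differing from the plate sample mean at a set confidence after two filtering rounds, in either direction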;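 also: slope of fluorescence scaled to starting intensity during 10 to 20 s after thallium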
14-3-3 Bad inh: disrupts binding of bovine 14-3-3 zeta to phospho-Bad peptide; inhibition, % at 21.7 µM; 0.71% of 220,000 active; TR-FRET 14-3-3zeta/Dy647-pBad peptide displacement, 1 h; P63103;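 active = inhibition above about 70%, limit read from the data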
Target sequence (P63103 whole entry, looked up): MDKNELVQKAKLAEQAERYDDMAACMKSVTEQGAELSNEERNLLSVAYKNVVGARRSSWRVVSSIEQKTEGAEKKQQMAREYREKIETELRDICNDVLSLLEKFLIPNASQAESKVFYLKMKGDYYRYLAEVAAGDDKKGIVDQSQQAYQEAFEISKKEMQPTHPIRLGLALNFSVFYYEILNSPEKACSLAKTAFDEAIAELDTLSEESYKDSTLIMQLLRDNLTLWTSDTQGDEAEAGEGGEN
KCC2 sec1: KCC2 (human) modulation, secondary assay | shares compounds with KCC2 mod | HEK293-KCC2, thallium flux, FluoZin2 fluorescence; hits give high values | normalised thallium flux (F/F0 slope) at 10 µM | 15% of 3,700 active | AID 1713;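 active = thallium flux slope above the same plate's solvent-only control mean plus 3 SD; inconclusive = the two replicate wells disagree; inactive = no significant difference from solvent-only control wells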
KCC2 bumet counter: thallium flux despite bumetanide block in KCC2 cells, secondary assay 3; 49% of 3,700 active; HEK293-KCC2 + bumetanide/ouabain, thallium flux FluoZin2; hits give high values; normalized thallium flux at 10 µM; shares compounds with KCC2 mod;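 active = thallium entry rate above the same plate's blocked-transporter control wells by more than 3 SD; inconclusive = the two repeat wells disagree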;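 also: raw slope of fluorescence over initial fluorescence between 10 and 20 s after thallium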
KCC2 secondary2: KCC2 (human) modulation, second secondary assay; shares compounds with KCC2 mod; HEK293-KCC2, thallium flux FluoZin2 fluorescence; actives lie on both sides; F/F0 rise rate, 10–20 s post-thallium; normalized thallium flux at 10 µM; 23% of 3,700 active;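 active = thallium flux slope more than 3 SD above or below the plate's solvent-only control mean, mostly below; inconclusive = the two repeat wells disagreed; inactive = no significant shift from solvent-only controls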
HEK293 Tl flux: counter-screen for KCC2 modulators: effect in parental HEK293 cells; 46% of 3,700 active; thallium flux FluoZin2, ouabain; baseline-ratio fluorescence slope, 10–20 s after thallium; thallium flux rate (normalised fluorescence) at 10 µM; shares compounds with KCC2 mod;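 active = thallium flux rate significantly above the same plate's solvent-only control wells, beyond their mean plus 3 SD; inconclusive = the two replicate wells gave conflicting results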
KCC2 ouabain: confirmation of human KCC2 modulators with ouabain | AID 1717 | shares compounds with KCC2 mod | 48% of 3,700 active | HEK293-KCC2, thallium flux FluoZin2 fluorescence; bidirectional: low = inhibitor, high = activator | raw Tl+ flux slope (below DMSO = inhibition, above = activation) at 10 µM;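 active = thallium flux slope beyond 3 SD from same-plate DMSO control mean in most replicates, usually higher, sometimes lower; inconclusive = repeat tests gave conflicting results; inactive = no significant difference from controls in most replicates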;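 also: slope of initial-normalized fluorescence between seconds 10 and 20 after thallium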
HEK293 Tl flux2: parental HEK flux effect, counter-screen 2 | shares compounds with KCC2 mod | HEK293 parental, thallium flux FluoZin-2 fluorescence slope | thallium flux slope at 10 µM | 33% of 3,700 active | AID 1718;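 active = thallium flux slope above the same plate's solvent-control mean plus 3 SD in both duplicate wells; inconclusive = duplicate wells that disagreed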;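 also: run without ouabain in cells lacking the KCC2 cotransporter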
Large screens that a line does not name were inactive (follow-up assays come after a bar, where shown); [ ] = another dose, or the depositor's remark. A selection: hits, their analogues and other compounds. The true share with any hit is near 5.8%.

C(=C\c1ccccc1)/CN1CCN(Cc2ccc3c(c2)OCCO3)CC1	KCC2 mod 3.39 (no result: ROMK mod) | KCC2 sec1 inactive | KCC2 bumet counter inactive | KCC2 secondary2 inactive | HEK293 Tl flux inactive | KCC2 ouabain inactive | HEK293 Tl flux2 inactive
O=C(NC1CCCCC1)C(c1ccc(F)cc1)N(Cc1ccccc1)C(=O)CN1C(=O)c2ccccc2S1(=O)=O (stereo unspecified)	none
CC1(C)CC(=O)c2sc(NC(=O)c3ccco3)nc2C1	none (no result: ROMK mod)
Cc1ccc(Cn2nnc3c(=O)[nH]c(C(=O)NCc4ccco4)nc32)cc1	none (no result: ROMK mod)
CC(=O)Oc1c(-c2ccco2)oc2ccccc2c1=O	KCC2 mod 40 | KCC2 sec1 0.045 | KCC2 bumet counter 0.071 | KCC2 secondary2 0.057 | HEK293 Tl flux 0.057 | KCC2 ouabain 0.056 | HEK293 Tl flux2 0.056
COc1ccc(C)cc1NC(=O)COCC(=O)O	none (no result: ROMK mod, KCC2 mod)
CNC(=S)N1CCn2cccc2C1c1cc(OC)c(OC)c(OC)c1 (stereo unspecified)	none
O=c1[nH]cnc2scc(-c3ccc(Br)cc3)c12	none (no result: KCC2 mod)
CN(c1ccccc1)S(=O)(=O)c1ccc(C(=O)Nc2nnc(-c3ccc(F)cc3)o2)cc1	KCC2 mod 18 (no result: ROMK mod) | KCC2 sec1 0.013 | KCC2 bumet counter 0.056 | KCC2 secondary2 inactive | HEK293 Tl flux inconclusive | KCC2 ouabain 0.038 | HEK293 Tl flux2 inactive
O=C(c1cc(COc2c(F)cccc2F)on1)N1CCC(c2ccncc2)CC1	none (no result: KCC2 mod) | KCC2 sec1 inconclusive | KCC2 bumet counter 0.0084 | KCC2 secondary2 inconclusive | HEK293 Tl flux inactive | KCC2 ouabain 0.019 | HEK293 Tl flux2 inactive
Brc1cccc(-c2nnc(SCc3nc4ccccc4[nH]3)o2)c1	KCC2 mod 20 (no result: ROMK mod) | KCC2 sec1 inactive | KCC2 bumet counter inactive | KCC2 secondary2 inactive | HEK293 Tl flux inactive | KCC2 ouabain inactive | HEK293 Tl flux2 inactive
CC(NC(=O)c1ccnn1C)C1CCCO1 (stereo unspecified)	none (no result: ROMK mod)
CC(O)[C@H]1CNC(=O)C(=O)N1CCc1cc(C(F)(F)F)cc(C(F)(F)F)c1 (stereo partly specified)	none (no result: ROMK mod, WT yeast gro inh, RBBP9 inhibitor)
CO[C@H]1C[C@@H]2CC[C@@H](C)[C@@](O)(O2)C(=O)C(=O)N2CCCC[C@H]2C(=O)O[C@H]([C@H](C)C[C@@H]2CC[C@@H](O)[C@H](OC)C2)CC(=O)[C@H](C)C=C(C)[C@@H](O)[C@@H](OC)C(=O)[C@H](C)C[C@H](C)C=CC=CC=C1C	none (no result: ROMK mod, WT yeast gro inh, RBBP9 inhibitor) | KCC2 sec1 inactive | KCC2 bumet counter inactive | KCC2 secondary2 inactive | HEK293 Tl flux inactive | KCC2 ouabain inactive | HEK293 Tl flux2 inactive
CC(=O)c1ccc(NC(=O)c2cc(Cl)sc2Cl)cc1	none (no result: ROMK mod)
Cc1nc2scc(-c3ccc(Cl)cc3)c2c(=O)o1	none (no result: KCC2 mod) | KCC2 sec1 inactive | KCC2 bumet counter inactive | KCC2 secondary2 inactive | HEK293 Tl flux inactive | KCC2 ouabain inactive | HEK293 Tl flux2 inactive
Cc1ccc(N=Nc2ccc(O)c3ncccc23)cc1C	KCC2 mod 8.2 (no result: ROMK mod) | KCC2 sec1 inactive | KCC2 bumet counter 0.0077 | KCC2 secondary2 inactive | HEK293 Tl flux 0.014 | KCC2 ouabain inactive | HEK293 Tl flux2 inconclusive
O=[N+]([O-])c1ccc(S(=O)(=O)CC(CN2CCOCC2)N2CCOCC2)cc1 (stereo unspecified)	none (no result: KCC2 mod)
CCCCC(CCC(=O)O)(C(=O)OCC)c1csc(Nc2ccc(OCC)cc2)n1 (stereo unspecified)	none (no result: ROMK mod, WT yeast gro inh)
CCOC(=O)C1=NN(C(=O)c2ccc(OC)cc2)C(O)(c2ccc(Cl)cc2)C1 (stereo unspecified)	KCC2 mod 66 | KCC2 sec1 inconclusive | KCC2 bumet counter 0.093 | KCC2 secondary2 0.077 | HEK293 Tl flux 0.095 | KCC2 ouabain 0.087 | HEK293 Tl flux2 0.064
Cc1nc2c(-c3ccccc3)c(C)[nH]n2c(=O)c1Cc1ccccc1	KCC2 mod 4.93 | KCC2 sec1 inactive | KCC2 bumet counter 0.0195 | KCC2 secondary2 inactive | HEK293 Tl flux 0.0149 | KCC2 ouabain inconclusive | HEK293 Tl flux2 0.0164
COc1c(/C=N/Nc2ccc(C(=O)O)cc2)c(CCN(C)C(C)=O)cc2c1OCO2	none (no result: ROMK mod, WT yeast gro inh)
O=c1[nH][nH]cc1C=NCc1cccc(C(F)(F)F)c1	none
COc1ccc(CNC(=O)c2c(O)c3cccc4c3n(c2=O)CCC4)cc1	none (no result: ROMK mod)
CCN(CC)c1ccc(S(=O)(=O)N2CCOCC2)cc1NC(=O)CSc1n[nH]c(N)n1	none (no result: ROMK mod, WT yeast gro inh)
CN(C)CCCN1C(=O)c2oc3ccc(Cl)cc3c(=O)c2C1c1cccnc1 (stereo unspecified)	KCC2 mod 3.7 (no result: ROMK mod) | KCC2 sec1 inactive | KCC2 bumet counter 0.015 | KCC2 secondary2 inactive | HEK293 Tl flux 0.0099 | KCC2 ouabain inconclusive | HEK293 Tl flux2 inactive
O=C(CCCN1C(=O)c2cccc3cccc(c23)C1=O)NCc1cccs1	none
CCOC(=O)C1CCCN(C(=O)c2cc(=O)c3ccccc3o2)C1 (stereo unspecified)	none
CCOC(=O)C1=C(O)C(=O)N(Cc2cccnc2)C1c1ccc(OC)cc1 (stereo unspecified)	none (no result: ROMK mod)
CC(=O)c1ccc(C(=O)Nc2nnc(-c3ccc(Cl)cc3)o2)cc1	KCC2 mod 22 (no result: ROMK mod, RBBP9 inhibitor) | KCC2 sec1 0.022 | KCC2 bumet counter 0.09 | KCC2 secondary2 inconclusive | HEK293 Tl flux 0.045 | KCC2 ouabain 0.05 | HEK293 Tl flux2 0.016
Cc1cc(C)cc(NC(=O)Cn2c(-c3ccccc3Cl)nc3ccccc32)c1	none (no result: ROMK mod)
O/N=C/c1cc(Br)ccc1OCc1ccc(F)cc1	none (no result: ROMK mod, NCF1 inh, WT yeast gro inh, KCC2 mod, 14-3-3 Bad inh)
O=C(CSc1nc2cc(C(F)(F)F)ccc2n1Cc1ccccc1)NC1CCS(=O)(=O)C1 (stereo unspecified)	KCC2 mod 5.2 | KCC2 sec1 inactive | KCC2 bumet counter 0.0077 | KCC2 secondary2 inactive | HEK293 Tl flux 0.011 | KCC2 ouabain inactive | HEK293 Tl flux2 inconclusive
Cc1nc(SCc2ccccc2)c([N+](=O)[O-])[nH]1	KCC2 mod -5.2 (no result: ROMK mod) | KCC2 sec1 inactive | KCC2 bumet counter inactive | KCC2 secondary2 0.027 | HEK293 Tl flux inactive | KCC2 ouabain 0.014 | HEK293 Tl flux2 inactive
CCOC(=O)N1CCN(C(=O)/C(=C\c2ccc(SC)cc2)NC(=O)c2ccccc2)CC1	none (no result: ROMK mod, WT yeast gro inh)
